Experimental data reported in ChEMBL document CHEMBL3352556, “Neural cell activation by phenolic compounds from the Siberian larch (Larix sibirica)” (J Nat Prod, 2014).
Calls of active or inactive are those of the source. The calls are words filed in the database; no cut-off is given here.

Experiments:
[1] = Stimulation of process formation/elongation of C57BL/6J mouse Schwann cells at 100 pM to 100 nM after 24 hrs by microscopy relative to DMSO-treated control; assay type: functional
Summary of the method: (§1)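 Schwann cells from dorsal root ganglia of 6- to 8-day-old mice were seeded at 1.25 × 10^4 cells/well on PLL and cultured serum-free. Compound (0.1% DMSO final; DMSO control) was added 1 h after seeding and cells were fixed at 24 h. Process length was measured microscopically. Duplicates, ≥100 cells per treatment, 3 independent experiments, mean ± SEM.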

[2] = Induction of migration of C57BL/6J mouse cerebellar primary neuron assessed as cell population migrating to 1- 150 um at 100 nM after 48 hrs by microscopy (reference value: 72 %); assay type: functional
[3] = Cytotoxicity against C57BL/6J mouse primary cerebellar neurons assessed as reduction in cell viability at 1 uM after 24 hrs by microscopy
Astrocyte = test: Reduction in migration of C57BL/6J mouse brain astrocytes assessed as distance of migration at 100 nM after 8 to 48 hrs by scratch injury assay (reference value: 700 um); assay type: functional
Schwann [4] = test: Stimulation of process formation/elongation of C57BL/6J mouse Schwann cells after 24 hrs by microscopy; assay type: functional, cell-based; summary of the method: as §1
[5] = Induction of migration of C57BL/6J mouse cerebellar primary neuron assessed as cell population migrating to 151- 300 um at 100 nM after 48 hrs by microscopy (reference value: 25 %); assay type: functional
[6] = Induction of neurite outgrowth in C57BL/6J mouse primary cerebellar neurons at 100 nM after 24 hrs by microscopy relative to DMSO-treated control; assay type: functional
Summary of the method: (§2)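 Cerebellar granule neurons from 6- to 8-day-old mice were plated at 2.5 × 10^4 cells/well on PLL in defined serum-free medium. Compound (100 pM–1 μM; 0.1% DMSO final, DMSO control) was added 1 h post-seeding and cells were fixed at 24 h. Neurite length was measured by microscopy. Duplicates, ≥100 cells per treatment, 3 independent experiments, mean ± SEM.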

Mus musculus [7] = organism: Mus musculus; test: Induction of neurite outgrowth in C57BL/6J mouse motoneurons at 1 to 200 nM after 24 hrs by microscopy; assay type: functional
Summary of the method: (§3)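 Motoneurons came from spinal cords of E14.5 mice, were seeded at 1.25 × 10^4 cells/well on poly-L-ornithine and cultured serum-free. Compound was added 1 h after seeding (0.1% DMSO final; DMSO control) and cells were fixed at 24 h. Neurite length was measured microscopically. Duplicates, ≥100 cells per treatment, 3 independent experiments, mean ± SEM.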

Mus musculus [8] = organism: Mus musculus; test: Induction of neurite outgrowth in C57BL/6J mouse motoneurons at 500 nM after 24 hrs by microscopy; assay type: functional; summary of the method: as §3
[9] = Cytotoxicity against C57BL/6J mouse Schwann cells at 1 uM after 24 hrs by microscopy; assay type: cell-based
[10] = Induction of migration of C57BL/6J mouse cerebellar primary neuron assessed as cell population migrating to >301 um at 100 nM after 48 hrs by microscopy (reference value: 3 %); assay type: functional
Mus musculus [11] = organism: Mus musculus; test: Induction of neurite outgrowth in C57BL/6J mouse primary cerebellar neurons after 24 hrs by microscopy; assay type: functional; summary of the method: as §2
[12] = Induction of migration of C57BL/6J mouse cerebellar primary neuron at 100 nM after 48 hrs by microscopy relative to DMSO-treated control; assay type: functional
Schwann [13] = test: Stimulation of process formation/elongation of C57BL/6J mouse Schwann cells at 1 uM after 24 hrs by microscopy; assay type: functional, cell-based; summary of the method: as §1
[14] = Induction of neurite outgrowth in C57BL/6J mouse dorsal root ganglion neurons at 100 nM after 24 hrs by microscopy relative to DMSO-treated control; assay type: functional, DRG neuron
Summary of the method: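 Dorsal root ganglion neurons from 6- to 8-day-old mice were seeded at 1.25 × 10^4 cells/well on PLL in serum-free culture. 100 nM compound (0.1% DMSO final) was added 1 h after seeding. Cells were fixed after 24 h and neurite length was measured by microscopy versus DMSO control. Duplicates, ≥100 cells per treatment, 3 independent experiments, mean ± SEM.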

In the case of `COc1cc(C[C@@H](CO)[C@H](CO)Cc2ccc(O)c(OC)c2)ccc1O` [(+)-SECOISOLARICIRESINOL], the “fold change (FC)” value [1] is reported as 1.8, the Activity [2] is reported as 65% and the Activity [3] is reported as “Non-toxic”. For the same compound, the Activity (Astrocyte) was 500 µm, the Activity (Schwann [4]) was “Dose-dependent effect” and the Activity [5] was 27%. The “fold change (FC)” value [6] was 1.6, the Activity (Mus musculus [7]) was “Active” and the Activity (Mus musculus [8]) was “inactive”. For the same compound, the Activity [9] was “Non-toxic”, the Activity [10] was 8% and the Activity (Mus musculus [11]) was “Dose-dependent effect”. The “fold change (FC)” value [12] was 1.2 and the Activity (Schwann [13]) was “inactive”.
For `O=C1c2c(O)cc(O)cc2O[C@H](c2ccc(O)c(O)c2)[C@H]1O` [(+)-TAXIFOLIN], the “fold change (FC)” value [1] was 1.9, the Activity [2] was 59% and the Activity [3] was “Non-toxic”. For the same compound, the Activity (Astrocyte) was 500 µm, the Activity (Schwann [4]) was “Dose-dependent effect” and the Activity [5] was 29%. The “fold change (FC)” value [6] was 1.6, the Activity (Mus musculus [7]) was “Active” and the Activity (Mus musculus [8]) was “inactive”. The Activity [9] was “Non-toxic”, the Activity [10] was 12% and the Activity (Mus musculus [11]) was “Dose-dependent effect”. For the same compound, the “fold change (FC)” value [12] was 1.4, the fold change (FC) [14] was 1.7 and the Activity (Schwann [13]) was “inactive”.
For `COc1cc([C@H]2c3cc(O)c(OC)cc3C[C@@H](CO)[C@@H]2CO)ccc1O` [ISOLARICIRESINOL], the “fold change (FC)” value [1] was 1.8, the Activity [2] was 68% and the Activity [3] was “Non-toxic”. The Activity (Astrocyte) was 500 µm, the Activity (Schwann [4]) was “Dose-dependent effect” and the Activity [5] was 24%. For the same compound, the “fold change (FC)” value [6] was 1.6, the Activity (Mus musculus [7]) was “Active” and the Activity (Mus musculus [8]) was “inactive”. The Activity [9] was “Non-toxic”, the Activity [10] was 8% and the Activity (Mus musculus [11]) was “Dose-dependent effect”. For the same compound, the “fold change (FC)” value [12] was 1.2 and the Activity (Schwann [13]) was “inactive”.
